Columns and labels:
[1] = Stability in phosphate buffer saline pH 7.4; assay type: physicochemical; settings: PBS pH 7.4 with 2% DMSO, 196 μM conjugate, 37 °C, 0-24 h, HPLC, n = 3
Method in brief: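 Conjugate in PBS pH 7.4 with 2% DMSO, 196 μM final, held at 37 °C. Aliquots were withdrawn at time points over 0–24 h and analysed by HPLC. Results were plotted as areas of intact conjugate and of released free drug over time (n = 3).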

[2] = tested on: U87MG cells; assay: XTT cytotoxicity assay; assay type: cell-based, Human; settings: for cytotoxicity on U87MG cells at 24 h: XTT assay, 24 h exposure, 5-160 nM, n = 4
Method in brief: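 U87MG cells were kept in EMEM with 10% FBS and 1% penicillin–streptomycin at 37 °C, 5% CO2. Cells were seeded at 1 × 10^4/well and treated after 24 h with 5–160 nM test compound at 37 °C. At 24 and 72 h, XTT with electron coupling reagent was added for 3 h, then A450 was read. Values were normalized to untreated cells. Controls were 0.05% DMSO and medium. Mean ± SD, n = 4. IC50 from concentration–response curve fit.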

[3] = Control incubation in enzyme-free reaction buffer pH 6.0; assay type: physicochemical; settings: enzyme free buffer pH 6.0, 37 °C, 24 h, 183 μM conjugate, RP-HPLC, n = 3
Method in brief: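 Enzyme-free control run alongside the cathepsin B cleavage assay. Reaction buffer was 150 mM sodium acetate, 12 mM EDTA and 24 mM DTT, pH 6.0. Conjugate was added from a DMSO stock to 183 μM final and incubated at 37 °C. Aliquots were taken over 0–24 h for RP-HPLC. Peak areas at the retention times of pure drug and conjugate tracked conjugate loss and free drug appearance.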

[4] = tested on: U87MG cells with transferrin receptors blocked by excess T7-PEG4-N3; assay: T7 competition assay: transferrin receptor blocking studies; assay type: cell-based; settings: Homo sapiens, U-87 MG, read-out: IC50 at 72 h in TfR-blocked U87MG cells
Method in brief: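 U87MG cells were seeded at 1 × 10^4/well and grown 24 h. Medium was replaced with medium containing a 10-fold molar excess of azido-PEG4-T7 peptide relative to conjugate for 1 h. Cells were then exposed to 5–160 nM test compound. Controls were medium, 0.05% DMSO and peptide alone. XTT read-out at 72 h, A450 relative to controls, n = 4. IC50 from concentration–response curve fit.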

[5] = cited from earlier work
[6] = tested on: TfR; settings: cited from earlier work

IC50 [4]	Molecule	stability in phosphate-buffered saline [1]	cytotoxicity on U87MG cells at 24 h [2]	release of free SN-38 in enzyme free buffer [3]	IC50 ([2]; Homo sapiens, U-87 MG, 72 h, read-out: IC50 on U87MG cells at 72 h)	potency compared to irinotecan [5]	binding affinity for TfR relative to Tf [6]
	CCc1c2c(nc3ccc(OCc4ccc(NC(=O)[C@H](C)NC(=O)[C@@H](NC(=O)CCCCCNC(=O)COCCOCCOCCNC(=O)CCCCC(=O)N5Cc6ccccc6-c6c(nnn6CCOCCOCCOCCOCCC(=O)N[C@@H](Cc6c[nH]cn6)C(=O)N[C@@H](C)C(=O)N[C@H](C(=O)N[C@@H](Cc6ccc(O)cc6)C(=O)N6CCC[C@H]6C(=O)N[C@@H](CCCNC(=N)N)C(=O)N[C@@H](Cc6c[nH]cn6)C(=O)O)[C@@H](C)CC)-c6ccccc65)C(C)C)cc4)cc13)-c1cc3c(c(=O)n1C2)COC(=O)[C@]3(O)CC [Compound T7-SN-38]	very minimal decomposition or cleavage	did not exert pronounced cytotoxicity	No free SN-38 was observed			
27.6 nM	CCc1c2c(nc3ccc(O)cc13)-c1cc3c(c(=O)n1C2)COC(=O)[C@]3(O)CC [SN-38, 7-Ethyl-10-hydroxycamptothecin]		did not exert pronounced cytotoxicity		26.4 nM	100–1000 times	
	His-Ala-Ile-Tyr-Pro-Arg-His [T7 peptide]						comparable to that of Tf

Reference: article PMC10795035 (ACS Omega, 2024)
